High-throughput results from PubChem BioAssay.
STEP block = STEP phosphatase inhibitors, primary screen, biochemical, fluorescence intensity, uHTS | recombinant STEP, OMFP fluorogenic substrate | inhibition, % at 20 µM | 0.25% of 360,000 active;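 active = inhibition at 20 µM, scaled per plate between control wells, above about 37%, limit read from the data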
Target sequence (P54829 whole entry, looked up): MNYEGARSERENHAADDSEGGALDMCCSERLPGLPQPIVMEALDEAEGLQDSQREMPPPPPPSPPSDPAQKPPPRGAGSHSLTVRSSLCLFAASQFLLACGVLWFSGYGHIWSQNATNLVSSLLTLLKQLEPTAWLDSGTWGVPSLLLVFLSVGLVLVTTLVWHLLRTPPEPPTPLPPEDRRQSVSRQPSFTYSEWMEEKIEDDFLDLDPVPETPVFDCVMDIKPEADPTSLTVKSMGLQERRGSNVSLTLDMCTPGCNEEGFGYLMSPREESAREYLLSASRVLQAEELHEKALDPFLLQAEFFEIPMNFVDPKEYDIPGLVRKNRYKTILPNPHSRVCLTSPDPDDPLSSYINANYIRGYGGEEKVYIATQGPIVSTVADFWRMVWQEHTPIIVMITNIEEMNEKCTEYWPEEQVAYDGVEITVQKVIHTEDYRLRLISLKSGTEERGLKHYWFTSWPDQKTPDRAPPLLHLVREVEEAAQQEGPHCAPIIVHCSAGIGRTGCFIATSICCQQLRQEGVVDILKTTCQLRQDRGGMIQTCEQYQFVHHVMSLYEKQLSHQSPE
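Material: STEP (striatal-enriched tyrosine phosphatase) enzyme, cell-free; Compound dosing: 20 µM single dose in 1% DMSO; Technique: fluorescence read at 480 nm ex / 540 nm em; Times: reaction 20 min, ambient temperature; Medium: 50 mM Bis-Tris pH 6.0 with 2.5 mM DTT and 0.005% Tween 20; Also added: OMFP at 25 µM.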
SUMO1-SIM PPI = modulators of SUMO1 protein-protein interactions, primary screen, biochemical, uHTS. Small ubiquitin-related modifier 1 (Homo sapiens), P63165. 0.33% of 360,000 active. inhibition, % at 20 µM. SUMO1 binding to a labelled peptide, TR-FRET, 1 h; in the data active = inhibition above about 37%
Target sequence (P63165 whole entry, looked up): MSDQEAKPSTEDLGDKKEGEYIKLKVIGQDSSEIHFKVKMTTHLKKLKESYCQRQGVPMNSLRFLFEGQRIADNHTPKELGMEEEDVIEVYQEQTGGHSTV
LMPTP block = LMPTP phosphatase inhibitors, primary screen, biochemical, fluorescence intensity, uHTS; inhibition, % at 20 µM; Low molecular weight phosphotyrosine protein phosphatase (Homo sapiens), P24666; recombinant LMPTP-A, OMFP fluorogenic substrate; 0.22% of 360,000 active; AID 651560, 2012;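 active = compounds that cut the enzyme signal by at least half of the control window in the single-dose screen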
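Test system: LMPTP-A, protein tyrosine phosphatase of low molecular weight; Input: 0.625 nM enzyme; Incubation: 50 min dark incubation at room temperature; Signal: endpoint fluorescence intensity from OMFP dephosphorylation; Read-out basis: % inhibition versus control wells.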
Scp-1 inhibitor = Scp-1 phosphatase inhibitors, primary screen, biochemical, colorimetric, uHTS | 0.88% of 340,000 active | inhibition, % at 20 µM | AID 493091, 2011 | Carboxy-terminal domain RNA polymerase II polypeptide A small phosphatase 1 (Homo … | Recombinant Scp1, phosphopeptide, malachite green phosphate absorbance;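 active = inhibition above about 50% at 20 µM, limit read from the data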
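Test system – truncated SCP-1 phosphatase (76-261aa) · Reagent – Phosphorylated 17-residue peptide substrate · Incubation – 45 min room-temperature reaction, 5 min colour, 30 min stabiliser · Detection – colorimetric phosphate reagent with accelerator and stabiliser, absorbance at 630 nm · Measure – % inhibition at 20 µM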
DNMT1 block = human DNMT1 methyltransferase inhibitors, primary screen, biochemical, molecular beacon, fluorescence, HinP1I cleavage, uHTS; DNA (cytosine-5)-methyltransferase 1 (Homo sapiens), P26358; 0.83% of 360,000 active; inhibition (reported as % activation of signal), % at 10 µM; in the data active = inhibition above about 50%
Each line names hits and unclear results; the compound was inactive in the other large screens; ! = a repeat was not active. Hits are enriched below; roughly 1.7% of the tested compounds scored in any of these assays.

COc1cc(CCc2ccccc2)c(C(=O)O)c(O)c1CC=C(C)C	none
Cc1cc(N/N=C/c2ccc(O)cc2)c2cccc(C)c2n1	LMPTP block 57
Cc1ccc(NC(=O)Cn2nnc(C(=O)NCCc3ccccc3)c2N)c(C)c1	DNMT1 block 53.3
O=C1N/C(=C/c2cccn2-c2ccc(F)cc2)C(=O)N1Cc1ccccc1	none
Cc1ccc(SCCc2cc[n+](CC(=O)c3ccccc3)cc2)cc1	none
CC(C)COC(=O)N1CCCCC1c1cc(C(=O)N2CCOCC2)no1 (stereo not drawn)	none (no result: Scp-1 inhibitor)
C1CCc2c(c(N3CCOCC3)nc3sc4c(N5CCOCC5)nnnc4c23)C1	none
CN1CCc2nc3sc(C(=O)C45CC6CC(CC(C6)C4)C5)c(N)c3cc2C1	DNMT1 block 78
O=C1C(=Cc2cn(-c3ccccc3)nc2-c2ccc(OCc3ccc(Cl)cc3)cc2)SC(=S)N1CCS(=O)(=O)O	SUMO1-SIM PPI 110, LMPTP block 94 (no result: Scp-1 inhibitor)
Cc1nc2cc(NC(=O)Nc3ccccc3Cl)ccc2n1C	none
O=C(CNS(=O)(=O)c1c(F)cc(F)cc1Br)OCC(=O)N1CCCC1=O	none
CC(/C=C1\N=C(SCc2ccccc2Cl)SC1=O)=C\c1ccccc1	DNMT1 block 101
Cc1cc(C)c(C)c(OCCn2ccnc2)c1	none
Cc1ccc(NC(=O)CN2C(=O)N/C(=C/c3cccn3-c3ccc(C(=O)O)cc3)C2=O)cc1	STEP block 97, SUMO1-SIM PPI 49, LMPTP block 50, Scp-1 inhibitor 93, DNMT1 block 107
Cc1n[nH]c(C)c1CCc1nc2c3ccccc3nc(SCC(N)=O)n2n1	none
CC(C)OCP(=O)(c1ccccc1)c1ccccc1	SUMO1-SIM PPI 50.8
C[C@@H]1CN(Cc2nnnn2CC(=O)NCCCn2cccn2)C[C@H](C)O1	none (no result: Scp-1 inhibitor)
O=C(CNc1ccc(Cl)c(C(F)(F)F)c1)N1CCN(S(=O)(=O)c2ccccc2)CC1	Scp-1 inhibitor 68.6
COc1ccc(C(=O)/C(C#N)=N/Nc2ccc([N+](=O)[O-])cc2)cc1	STEP block 95.8, LMPTP block 73.4, Scp-1 inhibitor 65.6
C/C=C/C=C\C(=O)Nc1cccc(C2=NOC3(C2)C[C@H](C(N)=O)N(C(=O)CC#N)C3)c1 (stereo partly drawn)	SUMO1-SIM PPI 71, Scp-1 inhibitor 67
COCCN1C(=NCCCOC(C)C)N[C@@H](c2ccccc2)C(C(=O)OC)=C1C	Scp-1 inhibitor 55
Cc1ccc(-c2nn(-c3ccccc3)cc2/C=C2\SC(=S)N(CC(=O)O)C2=O)cc1	none
CC1CCN(C(=O)c2cc(S(=O)(=O)N3CCOCC3)ccc2N2CCCC2)CC1	none
C[C@@H](CN1C(=O)C(=O)NC[C@@H]1Cc1ccc(O)cc1)NC(=O)Cc1ccccc1	SUMO1-SIM PPI 42
O=C(NCc1ccco1)C1CCN(C(=O)c2ccc([N+](=O)[O-])cc2)CC1	none
Oc1ccc(N=Nc2c(O)ccc3ccccc23)cc1	none
COc1cc(-c2nnc(SCc3cc(=O)oc4cc(O)c(O)cc34)o2)cc(OC)c1OC	LMPTP block 63, Scp-1 inhibitor 73, DNMT1 block 64
COc1ccc(-n2c(SCC(=O)Nc3cccc(S(N)(=O)=O)c3)nc3ccccc3c2=O)cc1OC	SUMO1-SIM PPI 37
N#Cc1c(SCC(=O)Nc2nccs2)sc2c(O)cc(=O)[nH]c12	Scp-1 inhibitor 68
COc1ccc(S(=O)(=O)N2CCCCCC2)cc1C(=O)N(CC(C)C)C1CCS(=O)(=O)C1 (stereo not drawn)	none
O=C(CSCc1cccc(Br)c1)N=Nc1c(O)[nH]c2ccccc12	none
CN(C(=O)c1cc(COc2ccc(F)cc2Cl)on1)C1CCOC1 (stereo not drawn)	none (no result: Scp-1 inhibitor)
Cc1ccc(NC(=O)CN2C(=O)S/C(=C\c3cc(C)n(-c4ccc(C(=O)O)cc4)c3C)C2=O)cc1	none
Nc1nonc1-n1nnc(C(=O)N/N=C/c2ccc(Cl)cc2Cl)c1CN1CCCCC1	none
COc1cc(C(O)c2nc(-c3cccc(C(F)(F)F)c3)cs2)ccc1F (stereo not drawn)	none (no result: Scp-1 inhibitor)
N#CC(C#N)=C(N)/C(C#N)=C/c1cc(O)c(O)c(O)c1	LMPTP block 50.6
COc1ccc(NS(=O)(=O)c2cccc(C(=O)OCC(=O)N3CCN(c4ccc(OC)cc4)CC3)c2)cc1	none
COc1ccccc1NCc1nnc(-c2ccccc2)o1	none
FC(F)(F)C1=Nc2cccc3cccc(c23)N1	SUMO1-SIM PPI 117, LMPTP block 87, DNMT1 block 108
Nc1cc2c(cc1C(=O)c1cccc(Br)c1)OCCO2	none
N#Cc1ccccc1OCC(=O)NNC(=O)CCNC(=O)c1ccccc1	none
Cc1cc(NCCCCCCCNc2cc(C)nc3cc([N+](=O)[O-])ccc23)c2ccc([N+](=O)[O-])cc2n1	SUMO1-SIM PPI 128.5, LMPTP block 91.0
O=C(O)CN1C(=O)/C(=C\c2cn(-c3ccccc3)nc2-c2ccccc2)SC1=S	none
COCc1cc(C)nc(SCc2ccc([N+](=O)[O-])cc2)c1C#N	none
Cc1ccccc1Nc1cc2ccccc2c(=O)[nH]1	DNMT1 block 83.7
N=C(N)c1ccc(N=Nc2c(O)ccc3c2[nH]c2ccccc23)cc1	SUMO1-SIM PPI 129, DNMT1 block 51
CC1CCC(C(C)C)C(NC(=O)c2ccncc2)C1 (stereo not drawn)	none (no result: Scp-1 inhibitor)
O=C(c1cc(-c2ccccc2)nc2ccccc12)N1CCCC1	none
NS(=O)(=O)c1ccc(CCNC(=O)c2cc3ccccc3s2)cc1	Scp-1 inhibitor 58
O=[N+]([O-])c1ccc(Sc2nc3ccccc3o2)c([N+](=O)[O-])c1	DNMT1 block 52
Nc1c(C(=O)N/N=C/c2ccc(Cl)cc2)cnn1-c1ccccc1	none
O=C1C(=Cc2cn(-c3ccccc3)nc2-c2ccc(OCc3ccccc3)cc2)SC(=S)N1CCS(=O)(=O)O	SUMO1-SIM PPI 90, LMPTP block 88 (no result: Scp-1 inhibitor)
Cc1noc(C)c1NC(=O)Nc1ccc2c(c1)C(=O)N([C@H](C)CO)C[C@H](C)[C@@H](CN(C)C(=O)Nc1c(C)noc1C)O2	none
O=c1c2ccccc2sn1-c1ccccc1	Scp-1 inhibitor 65
CCCC(C)C(=O)Nc1nc(C)c(-c2csc(Nc3cc(Cl)ccc3C)n2)s1 (stereo not drawn)	SUMO1-SIM PPI 78
CCC(C)NC(=O)c1ccc(N2CC3CC(C2)c2cccc(=O)n2C3)c(NC(=O)c2c(F)cccc2F)c1 (stereo not drawn)	none (no result: Scp-1 inhibitor)
Cn1c(=O)c2c(-c3ccccc3)n(-c3ccc(N)cc3)cc2n(C)c1=O	SUMO1-SIM PPI 42 (no result: Scp-1 inhibitor)
CS/C(=N\S(=O)(=O)c1cccs1)NC(=O)CSc1nc2ccccc2s1	SUMO1-SIM PPI 38!
COc1ccc(Nc2oc(COc3ccc(Cl)cc3)nc2C#N)cc1	SUMO1-SIM PPI 42.1
